{"source": "paper PMC5710753", "about": "(Biochemical pharmacology, 2017)", "key": {"OXE receptor [1]": {"biological_target": "T1, OXE receptor (Homo sapiens, UniProt Q8TDS5)", "T1 sequence (Q8TDS5 whole entry)": "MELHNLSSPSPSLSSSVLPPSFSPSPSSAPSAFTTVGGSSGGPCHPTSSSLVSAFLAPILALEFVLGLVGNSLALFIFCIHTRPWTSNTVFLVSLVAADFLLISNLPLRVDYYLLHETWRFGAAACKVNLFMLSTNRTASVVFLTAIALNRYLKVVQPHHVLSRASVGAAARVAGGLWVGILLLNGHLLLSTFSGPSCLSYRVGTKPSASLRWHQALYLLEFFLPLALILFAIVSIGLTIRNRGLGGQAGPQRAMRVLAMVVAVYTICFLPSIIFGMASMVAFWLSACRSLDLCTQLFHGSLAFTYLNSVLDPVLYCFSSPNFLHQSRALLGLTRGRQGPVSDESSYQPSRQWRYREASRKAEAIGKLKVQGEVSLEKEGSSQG", "experiment": "Inhibition of 5-oxo-ETE-induced calcium mobilization in human neutrophils", "type": "cell-based", "procedure,_shortened": "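Neutrophils isolated by dextran sedimentation and Ficoll-Paque centrifugation, loaded with indo-1 AM and held in a cuvette at 37 °C. Once baseline fluorescence was stable, the test compound was added, then 10 nM 5-oxo-ETE 2 min later, then digitonin (0.1% final) 1 min after that. Calcium response was read by spectrofluorometry.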"}, "[2]": {"type": "in vivo, cynomolgus monkeys", "settings": "for time of maximal plasma level: after S230 30 mg/kg oral gavage", "procedure,_shortened": "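Three monkeys were gavaged with 30 mg/kg (4.4 mL/kg) of an ethanol stock diluted into 10 volumes of 20 mM NaHCO3. Heparinized blood was taken predose and at 1–24 h, and plasma was stored at −80 °C. Plasma was treated with MeOH and an indole internal standard, then C18 solid-phase extracted. Quantitation used RP-HPLC-UV (60–80% MeOH, 0.02% HOAc) by peak-area ratio to the internal standard, with identities confirmed by LC-MS/MS.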"}, "[3]": {"experiment": "Incubation with plasma or intact leukocytes", "type": "in vitro ADME"}, "[4]": {"settings": "oral racemic 230; cited from earlier work"}, "OXE receptor [5]": {"tested_on": "OXE receptor", "settings": "feline; cited from earlier work"}, "OXE receptor [6]": {"tested_on": "OXE receptor", "settings": "cited from earlier work"}, "[7]": {"settings": "monkey liver microsomes + NADPH; cited from earlier work"}, "OXE receptor [8]": {"biological_target": "T1, OXE receptor", "settings": "S230 vs R230; cited from earlier work"}}, "note": "Where two headings read alike, the source gives them in different places.", "data": [{"smiles": "CCCCC[C@@H](O)c1c(C(=O)C[C@H](C)CC(=O)O)c2cc(Cl)ccc2n1C", "note": "[x2, (S)-5-(5-chloro-2-((R)-1-hydroxyhexyl)-1-methyl-1H-indol-3-yl)-3-methyl-5-oxopentanoic acid]", "values": [{"measurement": "IC50", "setting": "OXE receptor [1]", "value": "> 10", "unit": "µM"}, {"measurement": "peak area relative to the area of metabolite e", "setting": "[2]; all time points, plasma after S230 30 mg/kg oral, RP-HPLC", "value": "about 3%"}]}, {"smiles": "CCCCC[C@H](O)c1c(C(=O)C[C@H](C)CC(=O)O)c2cc(Cl)ccc2n1C", "note": "[y1, (S)-5-(5-chloro-2-((S)-1-hydroxyhexyl)-1-methyl-1H-indol-3-yl)-3-methyl-5-oxopentanoic acid]", "values": [{"measurement": "IC50", "setting": "OXE receptor [1]", "value": "1.6 ± 0.3", "unit": "µM"}, {"measurement": "Tmax", "setting": "[2]; female, cynomolgus monkey, plasma, po, 30 mg/kg", "value": "≤ 1", "unit": "h"}]}, {"smiles": "CCCCCCc1c(C(=O)CC(C)CC(=O)O)c2cc(Cl)ccc2n1C", "note": "(stereo not shown) [compound 230, 5-(5-chloro-2-hexyl-1-methyl-1H-indol-3-yl)-3-methyl-5-oxopentanoate]", "values": [{"measurement": "formation of α-hydroxylation products", "setting": "[3]", "value": "Neither did we detect such products"}, {"measurement": "maximal plasma concentration", "setting": "[4]", "value": 87, "unit": "µM"}, {"measurement": "antagonist activity in cats", "setting": "OXE receptor [5]", "value": "only a weak antagonist"}, {"measurement": "antagonist activity in vitro in monkeys", "setting": "OXE receptor [6]", "value": "potent OXE receptor antagonist"}, {"measurement": "formation of α-OH-230", "setting": "[7]", "value": "did not detect α-OH-230"}]}, {"smiles": "CCCCCCc1c(C(=O)C[C@H](C)CC(=O)O)c2cc(Cl)ccc2n1C", "note": "[S230, (S)-5-(5-chloro-2-hexyl-1-methyl-1H-indol-3-yl)-3-methyl-5-oxopentanoate]", "values": [{"measurement": "plasma concentration", "setting": "[2]; 8 h after S230 30 mg/kg oral", "value": "greater than 1.5 μM"}, {"measurement": "maximal plasma concentration", "setting": "[2]; S230 30 mg/kg oral gavage, at 1 h", "value": 32, "unit": "µM"}, {"measurement": "time of maximal plasma level", "setting": "[2]", "value": "≤ 1", "unit": "h"}, {"measurement": "plasma level as % of maximal concentration", "setting": "[2]; by 4 h after S230 30 mg/kg oral", "value": "about 11%"}, {"measurement": "plasma level as % of maximal concentration", "setting": "[2]; by 8 h after S230 30 mg/kg oral", "value": 5, "unit": "%"}, {"measurement": "potency relative to the R-enantiomer (R230)", "setting": "OXE receptor [8]", "value": "over 400 times"}]}, {"smiles": "CC(O)CCCCc1c(C(=O)C[C@H](C)CC(=O)O)c2cc(Cl)ccc2n1C", "note": "(stereo partly drawn) [ω2-OH-S230, (3S)-5-(5-chloro-2-(5-hydroxyhexyl)-1-methyl-1H-indol-3-yl)-3-methyl-5-oxopentanoate]", "values": [{"measurement": "time of maximal plasma level", "setting": "[2]", "value": "≤ 4", "unit": "h"}]}]}
